According to publication PMC6225502 (Journal of Clinical Oncology, 2018):

Columns and labels:
[1] = patients with advanced cancers; cited from earlier work
IDO1 [2] = assay: Pharmacokinetic-based projected IDO1 inhibition; design: species or system human
[3] = Safety and tolerability: treatment-related adverse events; assay type: in vivo, human
Method in brief: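 Patients receiving ≥1 dose of oral epacadostat twice daily plus IV pembrolizumab every 3 weeks were assessed on day 1 of every cycle, at end of treatment and during follow-up. Liver function tests were run weekly for the first 6 weeks. AEs were graded per CTCAE v4.0 and summarized descriptively.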

[4] = Plasma pharmacokinetics of epacadostat; assay type: in vivo, human
IDO1 [5] = conditions: doses ≥ 100 mg twice per day; ref [1][6]; cited from earlier work
[6] = assay type: in vivo, human
Method in brief: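 Adults with advanced solid tumors took oral epacadostat 25, 50 or 100 mg twice daily with IV pembrolizumab 2 mg/kg every 3 weeks, or 300 mg twice daily with 200 mg every 3 weeks, in 3 + 3 + 3 escalation. Expansion cohorts of up to nine received 50, 100 or 300 mg with 200 mg. DLTs were protocol-specified AEs within the first 6 weeks. RP2D was set by expansion tolerability.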

[7] = pembrolizumab monotherapy reference data set; cited from earlier work
[8] = epacadostat 100 mg twice per day + pembrolizumab
[9] = epacadostat 300 mg twice per day + pembrolizumab

NS(=O)(=O)NCCNc1nonc1C(=NO)Nc1ccc(F)c(Br)c1 [Epacadostat]
Tolerability of single-agent epacadostat [1]: well tolerated
Average concentrations at steady state relative to the IC50 associated with optimal target inhibition (IDO1 [2]; all patients who received epacadostat ≥ 100 mg twice per day): exceeded the IC50
Patients who achieved a minimum IDO1 inhibition of ≥ 50% (IDO1 [2]; epacadostat 100 mg twice per day): the majority of patients
Patients projected to have achieved ≥ 50% time-averaged IDO1 inhibition (IDO1 [2]; epacadostat 100 mg twice per day or 300 mg twice per day): all patients
Patients projected to have achieved ≥ 50% time-averaged IDO1 inhibition (IDO1 [2]; steady state, all epacadostat doses): > 90%
Rate of AEs of special interest [3, 8]: 6%
Rate of grade 3/4 TRAEs [3, 8]: 28%
Rate of treatment-related dose interruptions [3, 8]: 22%
Rate of treatment-related dose reductions [3, 8]: 11%
Rate of AEs of special interest [3, 9]: 30%
Rate of grade 3/4 TRAEs [3, 9]: 35%
Rate of treatment-related dose interruptions [3, 9]: 45%
Rate of treatment-related dose reductions [3, 9]: 35%
Dose dependence of plasma exposures (AUC and Cmax) ([4]; 25 to 300 mg twice per day + pembrolizumab): increased in an approximately dose-proportional manner
Time of maximum observed plasma concentration ([4]; across doses): approximately 2 hours
Inhibition of IDO1 activity and kynurenine levels (IDO1 [5]): provide optimal inhibition of IDO1 activity and normalization of kynurenine levels
DLTs observed ([6]; epacadostat 100 mg twice per day + pembrolizumab (15 patients)): grade 3 AST increased/grade 2 ALT increased and grade 2 nervous system disorder occurred in one patient each
Recommended phase II dose (RP2D) of epacadostat ([6]; plus pembrolizumab 200 mg every 3 weeks): 100 mg twice per day

pembrolizumab
Treatment-emergent antipembrolizumab antibody rate [7]: 2.1%
